# HEK293 NFkB inh – lowers PMA/ionomycin-induced NF-kB signal in HEK293 cells; hit rate 0.21% among 62,000; HEK-293 NF-kB luciferase reporter, luminescence; inhibition, % at 3 µM;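 active = inhibition above the mean of all tested compounds plus 3 SD, cut at about 40% in these data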;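 note: 0% = stimulated DMSO wells and 100% = 10 µM reference inhibitor 5653914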
#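 Reagent: PMA plus ionomycin mix as NF-kB-activating stimulus. Assay system: NF-kB luciferase reporter HEK-293 cells. Technique: luminescence from luciferase substrate reagent. Incubation: 1 h compound pre-incubation, 16 h PMA/ionomycin at 37 °C. Benchmarks: DMSO only as uninhibited control, 10 µM reference inhibitor as full inhibition. Repeats: tested once.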
# 5HT1E ag – agonists of human 5-HT1E serotonin receptor | P28566 | activation, % at 6 µM | hit rate 0.69% among 65,000 | CHO 5-HT1E Ga15 NFAT-bla reporter, FRET; 0% DMSO wells, 100% control agonist wells;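 active = activation above a set limit, the screen-wide mean activation plus 3 SD, cut at about 8.5% in these data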;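 note: 100% = positive control agonist at 1 µM giving full maximal response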
# Target sequence (P28566 whole entry, looked up): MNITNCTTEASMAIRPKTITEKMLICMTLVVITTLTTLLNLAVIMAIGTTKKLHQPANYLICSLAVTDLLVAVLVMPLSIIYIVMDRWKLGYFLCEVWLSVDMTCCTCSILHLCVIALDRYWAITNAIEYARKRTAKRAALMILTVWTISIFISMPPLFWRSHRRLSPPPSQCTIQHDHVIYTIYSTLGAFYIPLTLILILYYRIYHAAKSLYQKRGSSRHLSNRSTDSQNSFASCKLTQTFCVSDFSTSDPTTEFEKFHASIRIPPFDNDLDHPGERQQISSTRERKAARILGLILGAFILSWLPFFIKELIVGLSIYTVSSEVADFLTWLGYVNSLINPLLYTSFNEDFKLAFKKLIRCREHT
# 5HT1a ag – 5-HT1a (human) receptor agonism; activation, % at 10 µM; CHO 5-HT1a Ga15 NFAT-bla reporter, FRET ratio; 0% basal, 100% maximal reference agonist; hit rate 0.56% among 65,000; AID 567; P08908;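 active = activation above the screen-wide mean activation plus 3 SD, cut at about 19% in these data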;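 note: 0% = DMSO wells and 100% = 5-CT at EC100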
# 5HT1E antag – 5-HT1E (human) receptor antagonism. AID 571. hit rate 0.99% among 65,000. P28566. CHO 5-HT1E Ga15 NFAT-bla reporter, FRET, antagonist. inhibition, % at 6 µM;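 active = inhibition above a set limit, the mean inhibition across every tested compound plus 3 SD, cut at about 29% in these data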;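 note: signal is the 460 over 535 nm emission ratio of beta-lactamase substrate; 0% = agonist plus DMSO wells and 100% = wells without agonist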
# 5-HT1A blocker – blocks the human serotonin 5-HT1a receptor | P08908 | CHO 5-HT1a Ga15 NFAT-bla reporter, antagonist mode | inhibition, % at 10 µM | hit rate 0.68% among 62,000 | AID 612;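 active = inhibition above the mean of all tested compounds plus 3 SD, cut at about 43% in these data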;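 note: receptor stimulated by 5-CT agonist at 100 nM near EC80; beta-lactamase reporter measured by ratiometric fluorescence of a cleavable substrate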
# * marks the source's active call; other numbers are inactive results; x = not tested or not shown. Sampled rows, rich in hits. Any-hit rate of the full collection: about 2.6%.
SMILES,HEK293 NFkB inh,5HT1E ag,5HT1a ag,5HT1E antag,5-HT1A blocker
O=C(O)c1cccc(COc2ccccc2Cl)c1,92.4*,-0.5,-0.3,-4.2,-14.8
Cc1cccc(N2CCN(C(=O)Cn3nc(Cc4ccncc4)c4ccccc4c3=O)CC2)c1C,9.8,2.6,-1.6,16.6,0.0
COC(=O)C1=C(N)N(c2ccc(F)cc2)C2=C(C(=O)CCC2)C1c1ccc2c(c1)OCO2 (configuration not stated),13.3,-0.4,-0.9,-5.2,-5.0
COc1ccc(S(=O)(=O)N2CCC(n3cnc4cc(C(F)(F)F)ccc43)CC2)cc1,11.6,21.7*,3.3,3.8,-13.1
CCOC(=O)C1CCCN(C(=O)Cn2nc(Cc3cccnc3)c3ccccc3c2=O)C1 (configuration not stated),14.8,1.1,38.2*,-0.7,0.2
COc1ccc(-c2cc(C(F)(F)F)nc(SCC(=O)Nc3cc(C)on3)n2)cc1,0.5,-1.1,-1.4,1.5,9.9
O=C(Cn1ccc2ccccc2c1=O)NCCC(=O)NC1CCN(Cc2ccccc2)CC1,4.0,11.1*,-0.2,0.3,-10.4
CCN1C(=O)c2cccc3c(NS(=O)(=O)c4ccc(NC(C)=O)cc4)ccc1c23,4.2,-0.1,0.2,2.7,-0.4
O=C1CC(N2CCN(c3ccc(F)cc3)CC2)C(=O)N1Cc1ccc(N2CCCC2=O)cc1 (configuration not stated),14.5,0.1,-3.4,1.7,11.8
OC(CNCc1ccco1)COc1ccccc1 (configuration not stated),-4.9,-0.6,-3.0,-9.5,10.0
O=C(CSc1nnnn1-c1ccccc1)Nc1nsc(-c2ccccc2)n1,-0.5,0.1,-1.1,9.2,7.4
O=C(c1ccc(F)cc1)C(CN1CCOCC1)c1ccccc1 (configuration not stated),28.9,0.5,0.1,51.3*,69.1*
CSc1ccccc1N=CC1=C(O)CC(C)(C)CC1=O,7.0,-1.5,-3.7,71.7*,74.3*
COC(=O)Nc1nc(C)c(C(=O)N(C)C)s1,13.4,-0.6,19.4*,-2.3,2.5
Cn1cccc1C(=O)NS(=O)(=O)c1ccccc1Cl,9.3,-0.4,25.1*,2.7,11.9
CSc1nc2sc3c(c2c2nnnn12)CCCC3,x,14.2*,10.3,-9.3,x
O=C(OCc1nc2ccc(Cl)cc2n1CCO)c1ccc2c(c1)OCO2,15.4,-0.9,-1.2,19.0,8.2
CCOC(=O)c1oc2ccccc2c1NC(=O)c1cccc(OC)c1OC,7.2,0.3,-2.0,33.7*,33.1
Cc1cc(NC(=O)CCS(=O)(=O)c2nc(-c3ccccc3)cc(C(F)(F)F)n2)no1,7.9,0.3,1.4,40.0*,61.0*
CCOc1ccc(CCNC(=O)Cn2c(-c3nonc3N)nc3ccccc32)cc1OCC,17.5,0.3,0.6,10.8,15.1
O=C(Nc1nc(-c2ccc(S(=O)(=O)N3CCCC3)cc2)cs1)c1cccs1,17.2,0.0,1.2,-6.8,3.4
CCn1c(Sc2ccc(N)cc2Cl)nc2ccccc21,1.1,0.9,-1.6,-2.6,7.8
FC(F)(F)c1cc(-c2ccccc2)nc(N2CCCCCC2)n1,-1.2,-0.3,1.0,-1.1,-11.4
Cc1ccccc1OCc1nc(-c2ccc(NC(=O)c3ccc4c(c3)OCO4)cc2)no1,8.7,9.2*,2.2,21.4,15.7
Cc1ccc(CC(=O)N2CCC(c3nc4c(nnn4Cc4ccccc4)c(=O)[nH]3)CC2)cc1,-8.3,1.6,-0.2,3.4,-8.2
SMILES,HEK293 NFkB inh,5HT1E ag,5HT1a ag,5HT1E antag,5-HT1A blocker
CCOC(=O)c1ccc(NC(=O)C2CC2)cc1,1.4,0.7,0.1,2.2,28.4
COc1cccc2sc(Nc3nc(-c4ccccn4)cs3)nc12,-0.6,2.8,-2.0,69.3*,66.2*
CC(C)(C)OC(=O)N[C@@H](Cc1ccccc1)c1nnc(S(=O)(=O)Cc2ccccc2)o1,5.0,1.0,-3.4,55.3*,78.2*
CCOC(=O)c1ccc(NC(=O)Nc2ccc3c4c(cccc24)C(=O)N3CC)cc1,14.2,-0.1,-2.8,30.3*,1.4
C=CCn1c(=N)c(C(=O)NCCCOC)cc2c(=O)n3ccccc3nc21,1.5,5.6,20.3*,-3.1,-18.5
Cc1ccc(Cl)cc1NC(=O)CC(O)(C(F)(F)F)C(F)(F)F,15.7,-0.1,-0.7,2.8,15.1
CCOc1ccccc1C(=O)Nc1nnc(C(C)C)s1,12.3,-0.3,-1.2,32.6*,8.7
O=c1[nH]nc(Sc2ncnc3sccc23)n1CCc1ccccc1,28.4,-0.9,21.9*,27.3,32.7

# Assay outcomes from PubChem.
